Experimental data taken from paper PMC4738094 (Bioorganic & medicinal chemistry, 2015).
“Also recorded” adds a separate entry of the source.

Tested on: Neuro-2A neuroblastoma cells
Experiment: MTT cell viability assay under Aβ-induced cytotoxicity
Format: cell-based, Murine
Settings: Neuro-2A cells exposed to Aβ
Summary of the method: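 Neuro-2A cells grown in DMEM with 10% FBS and penicillin-streptomycin at 37°C, 5% CO2. Cells briefly trypsinised, seeded at 2,000–4,000 cells/mL, and rested 6 h. Aβ25–35 (from 833 µM solution), test compound (from 250 µM solution) and MTT were added together for 6 h. Extraction buffer (acetic acid/SDS in DMF/water, pH 4.7) was then added, with 6 h shaking in the dark at 37°C. A570 was expressed relative to an Aβ-free control.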

Structure (SMILES)	protection of cells against Aβ/ROS-induced stress (in words)
O=C(/C=C/c1ccc(O)c(O)c1)c1cccc(O)c1 [Compound 8, (E)-3-(3,4-dihydroxyphenyl)-1-(3-hydroxyphenyl)prop-2-en-1-one]	only modest protection
O=C(/C=C/c1ccc(O)c(O)c1)c1ccc(O)cc1 [Compound 9, (E)-3-(3,4-dihydroxyphenyl)-1-(4-hydroxyphenyl)prop-2-en-1-one]	increased cell viability at a modest but noticeable level
O=C(/C=C/c1cccc(O)c1)c1ccc(O)cc1O [Compound 10, (E)-1-(2,4-dihydroxyphenyl)-3-(3-hydroxyphenyl)prop-2-en-1-one]	poor rescue compound
O=C(/C=C/c1ccc(O)c(O)c1)c1c(O)cccc1O [Compound 11, (E)-1-(2,6-dihydroxyphenyl)-3-(3,4-dihydroxyphenyl)prop-2-en-1-one]	increased cell viability at a modest but noticeable level
O=C(/C=C/c1ccc(O)c(O)c1)c1cc(O)ccc1O [Compound 12, (E)-1-(2,5-dihydroxyphenyl)-3-(3,4-dihydroxyphenyl)prop-2-en-1-one]	good rescue properties; also recorded: increased cell viability at a modest but noticeable level
O=C(/C=C/c1ccc(O)c(O)c1)c1ccc(O)c(O)c1 [Compound 13, (E)-1,3-bis(3,4-dihydroxyphenyl)prop-2-en-1-one]	increased cell viability at a modest but noticeable level
O=C(/C=C/c1ccc(O)c(O)c1)c1cc(O)cc(O)c1 [Compound 14, (E)-3-(3,4-dihydroxyphenyl)-1-(3,5-dihydroxyphenyl)prop-2-en-1-one]	increased cell viability at a modest but noticeable level
O=C(/C=C/c1ccc(O)c(O)c1)c1ccc(O)cc1O [Compound 15, (E)-1-(2,4-dihydroxyphenyl)-3-(3,4-dihydroxyphenyl)prop-2-en-1-one]	best level of protection
O=C(/C=C/c1cccc(O)c1O)c1ccc(O)c(O)c1 [Compound 16, (E)-3-(2,3-dihydroxyphenyl)-1-(3,4-dihydroxyphenyl)prop-2-en-1-one]	increased cell viability at a modest but noticeable level
O=C(/C=C/c1cc(O)ccc1O)c1ccc(O)c(O)c1 [Compound 17, (E)-3-(2,5-dihydroxyphenyl)-1-(3,4-dihydroxyphenyl)prop-2-en-1-one]	best level of protection
O=C(/C=C/c1ccc(O)c(O)c1)c1ccc(O)c(O)c1O [Compound 18, (E)-3-(3,4-dihydroxyphenyl)-1-(2,3,4-trihydroxyphenyl)prop-2-en-1-one]	best level of protection
O=C(/C=C/c1ccc(O)c(O)c1O)c1ccc(O)c(O)c1 [Compound 19, (E)-1-(3,4-dihydroxyphenyl)-3-(2,3,4-trihydroxyphenyl)prop-2-en-1-one]	increased cell viability at a modest but noticeable level
O=C(/C=C/c1ccc(O)c(O)c1O)c1ccc(O)c(O)c1O [Compound 20, (E)-1,3-bis(2,3,4-trihydroxyphenyl)prop-2-en-1-one]	best level of protection

Tested on: not given
Experiment: not given
Settings: ref [74]; cited from earlier work

Structure (SMILES)	standard reduction potential [mV]
Oc1ccccc1O [catechol]	530
Oc1ccc(O)cc1 [hydroquinone]	459
Oc1cccc(O)c1 [resorcinol]	720

Tested on: XO
Experiment: not given
Settings: read-out: IC50 (XO inhibition); ref [6]; cited from earlier work

Structure (SMILES)	IC50 [µM]
Oc1ncnc2[nH]ncc12 [Allopurinol]	0.2 to 50

Same assay, conditions: ref [16]; cited from earlier work

Structure (SMILES)	potency (XO inhibition)
Cc1nc(-c2ccc(OCC(C)C)c(C#N)c2)sc1C(=O)O [febuxostat]	subnanomolar range
